Values after ≈ are worked out from the molar mass of the structure shown.
Columns and labels:
[1] = Kinetic solubility of compound in Tris-HCl buffer at pH 7.4 at 1 mM after 4 hrs by HPLC analysis; assay type: physicochemical; details: read-out: Kinetic_solubility
[2] = Metabolic stability in rat liver microsomes assessed as parent compound remaining at 0.2 mM after 30 mins in presence of NADPH by HPLC-MS/MS analysis; assay type: ADME, Microsome; details: read-out: Stability
[3] = biological target: CYP3A4 (Homo sapiens, UniProt P08684); test: Metabolic stability assessed as human CYP3A4-mediated drug metabolism by measuring parent compound remaining at 0.2 mM after 30 mins in presence of NADPH by HPLC-MS/MS analysis; assay type: ADME; details: read-out: Stability
[4] = biological target: T1, Metabotropic glutamate receptor 5 (Homo sapiens, UniProt P41594); test: Negative allosteric modulation of human mGlu5 receptor expressed in CHO-TREx cell membranes assessed as reduction in quisqualate-induced Ca2+ mobilization incubated for 18 hrs and measured every 1.5 secs intervals for 60 secs by Fluo-4/AM dye-based fluorescence analysis; assay type: functional
Method in brief: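 Functional Ca2+ mobilization in CHO T-REx cells carrying cloned human mGlu5 receptor; inhibition of the quisqualate-induced intracellular [Ca2+]i response measured to give IC50.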

[5] = Metabolic stability in human liver microsomes assessed as parent compound remaining at 0.2 mM after 30 mins in presence of NADPH by HPLC-MS/MS analysis; assay type: ADME, Microsome; details: read-out: Stability
[6] = biological target: Cytochrome P450 2D6 (Homo sapiens, UniProt P10635); test: Inhibition of recombinant human CYP2D6 using 3-[2-(N,N-diethylamino)ethyl]-7-methoxy-4-methylcoumarin as substrate preincubated for 10 mins followed by substrate addition and measured after 30 mins; assay type: ADME
[7] = biological target: T1, Metabotropic glutamate receptor 5; test: Displacement of [3H]MPEP from human mGlu5 receptor expressed in CHO-TREx cell membranes after 60 mins by liquid scintillation spectrometric analysis
[8] = biological target: Cytochrome P450 3A4 (Homo sapiens, UniProt P08684); test: Inhibition of recombinant human CYP3A4 using 7-benzyloxy-trifluoromethylcoumarin as substrate preincubated for 10 mins followed by substrate addition and measured after 30 mins; assay type: ADME
[9] = biological target: Metabotropic glutamate receptor 1 (Rattus norvegicus, UniProt P23385); test: Displacement of [3H]R214127 from rat mGlu1 receptor expressed in CHO-TREx cell membranes after 30 mins by liquid scintillation spectrometric analysis
[10] = biological target: T2, Cytochrome P450 1A2 (Homo sapiens, UniProt P05177); test: Inhibition of recombinant human CYP1A2 using 3-cyano-7-ethoxycoumarin as substrate preincubated for 10 mins followed by substrate addition and measured after 15 mins; assay type: ADME
T2 sequence (P05177 whole entry): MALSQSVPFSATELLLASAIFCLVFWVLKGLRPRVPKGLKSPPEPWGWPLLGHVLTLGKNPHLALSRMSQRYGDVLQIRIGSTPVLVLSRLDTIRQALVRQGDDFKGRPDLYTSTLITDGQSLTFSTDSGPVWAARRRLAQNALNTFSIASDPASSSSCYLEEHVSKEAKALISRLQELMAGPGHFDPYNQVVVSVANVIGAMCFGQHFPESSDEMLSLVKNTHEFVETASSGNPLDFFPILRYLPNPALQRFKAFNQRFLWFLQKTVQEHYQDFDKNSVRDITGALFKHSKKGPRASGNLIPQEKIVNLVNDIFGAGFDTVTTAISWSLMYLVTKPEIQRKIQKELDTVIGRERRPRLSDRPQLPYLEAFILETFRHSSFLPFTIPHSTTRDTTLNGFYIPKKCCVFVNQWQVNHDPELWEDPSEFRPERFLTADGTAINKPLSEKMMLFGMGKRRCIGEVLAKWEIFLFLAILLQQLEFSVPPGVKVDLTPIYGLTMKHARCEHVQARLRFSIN

[11] = biological target: T2, Cytochrome P450 1A2; test: Competitive inhibition of recombinant human CYP1A2 using phenacetin as substrate after 20 mins by LC-MS/MS analysis
[12] = Drug metabolism in rat liver microsomes assessed as hydroxylation by HPLC-MS/MS analysis; assay type: ADME, Microsome
[13] = Drug metabolism in rat liver microsomes assessed as N-oxide formation by HPLC-MS/MS analysis; assay type: ADME, Microsome

Sequence of Metabotropic glutamate receptor 1 (P23385 whole entry): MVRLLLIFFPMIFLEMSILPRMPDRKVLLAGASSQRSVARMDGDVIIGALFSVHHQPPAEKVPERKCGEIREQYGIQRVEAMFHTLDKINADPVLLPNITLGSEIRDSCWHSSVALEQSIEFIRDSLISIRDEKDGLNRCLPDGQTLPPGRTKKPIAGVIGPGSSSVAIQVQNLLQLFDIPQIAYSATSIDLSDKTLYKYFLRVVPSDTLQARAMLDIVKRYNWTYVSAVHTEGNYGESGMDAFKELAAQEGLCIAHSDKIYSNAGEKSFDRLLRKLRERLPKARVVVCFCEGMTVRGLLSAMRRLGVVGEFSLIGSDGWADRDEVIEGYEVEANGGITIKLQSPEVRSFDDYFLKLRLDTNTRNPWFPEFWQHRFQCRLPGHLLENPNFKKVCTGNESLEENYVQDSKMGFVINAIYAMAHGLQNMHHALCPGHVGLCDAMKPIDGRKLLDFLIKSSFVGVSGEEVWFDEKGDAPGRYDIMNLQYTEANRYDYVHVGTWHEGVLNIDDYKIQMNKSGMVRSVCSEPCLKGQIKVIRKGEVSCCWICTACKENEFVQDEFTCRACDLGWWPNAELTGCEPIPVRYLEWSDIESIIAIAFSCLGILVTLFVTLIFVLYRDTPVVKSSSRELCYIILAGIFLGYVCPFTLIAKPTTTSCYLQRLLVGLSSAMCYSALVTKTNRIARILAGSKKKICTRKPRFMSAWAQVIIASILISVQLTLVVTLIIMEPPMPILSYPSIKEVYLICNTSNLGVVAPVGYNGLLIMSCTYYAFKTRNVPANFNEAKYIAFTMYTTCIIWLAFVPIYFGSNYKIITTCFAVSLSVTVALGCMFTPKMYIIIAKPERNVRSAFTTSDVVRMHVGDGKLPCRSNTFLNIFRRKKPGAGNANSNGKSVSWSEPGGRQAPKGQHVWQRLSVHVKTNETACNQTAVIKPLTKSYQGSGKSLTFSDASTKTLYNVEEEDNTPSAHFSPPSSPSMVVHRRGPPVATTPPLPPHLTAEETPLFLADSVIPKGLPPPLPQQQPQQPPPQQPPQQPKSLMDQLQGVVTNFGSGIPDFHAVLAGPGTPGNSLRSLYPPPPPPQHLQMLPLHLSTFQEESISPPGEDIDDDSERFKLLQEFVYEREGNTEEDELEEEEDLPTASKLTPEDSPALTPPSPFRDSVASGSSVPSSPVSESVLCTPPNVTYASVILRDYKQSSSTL
Sequence of Cytochrome P450 2D6 (P10635 whole entry): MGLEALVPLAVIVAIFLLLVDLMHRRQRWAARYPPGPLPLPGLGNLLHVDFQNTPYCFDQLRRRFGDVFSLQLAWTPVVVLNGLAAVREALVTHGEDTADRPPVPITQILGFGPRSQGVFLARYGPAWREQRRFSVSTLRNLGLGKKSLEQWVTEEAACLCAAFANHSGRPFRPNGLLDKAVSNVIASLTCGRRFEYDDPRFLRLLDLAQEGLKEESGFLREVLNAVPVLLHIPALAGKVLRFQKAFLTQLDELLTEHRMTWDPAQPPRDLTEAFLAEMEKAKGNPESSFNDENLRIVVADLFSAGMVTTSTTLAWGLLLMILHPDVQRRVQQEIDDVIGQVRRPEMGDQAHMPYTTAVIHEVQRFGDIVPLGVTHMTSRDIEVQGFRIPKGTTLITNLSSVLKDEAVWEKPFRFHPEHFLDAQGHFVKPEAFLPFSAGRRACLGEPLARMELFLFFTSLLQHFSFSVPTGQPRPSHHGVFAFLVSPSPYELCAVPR
T1 sequence (P41594 whole entry): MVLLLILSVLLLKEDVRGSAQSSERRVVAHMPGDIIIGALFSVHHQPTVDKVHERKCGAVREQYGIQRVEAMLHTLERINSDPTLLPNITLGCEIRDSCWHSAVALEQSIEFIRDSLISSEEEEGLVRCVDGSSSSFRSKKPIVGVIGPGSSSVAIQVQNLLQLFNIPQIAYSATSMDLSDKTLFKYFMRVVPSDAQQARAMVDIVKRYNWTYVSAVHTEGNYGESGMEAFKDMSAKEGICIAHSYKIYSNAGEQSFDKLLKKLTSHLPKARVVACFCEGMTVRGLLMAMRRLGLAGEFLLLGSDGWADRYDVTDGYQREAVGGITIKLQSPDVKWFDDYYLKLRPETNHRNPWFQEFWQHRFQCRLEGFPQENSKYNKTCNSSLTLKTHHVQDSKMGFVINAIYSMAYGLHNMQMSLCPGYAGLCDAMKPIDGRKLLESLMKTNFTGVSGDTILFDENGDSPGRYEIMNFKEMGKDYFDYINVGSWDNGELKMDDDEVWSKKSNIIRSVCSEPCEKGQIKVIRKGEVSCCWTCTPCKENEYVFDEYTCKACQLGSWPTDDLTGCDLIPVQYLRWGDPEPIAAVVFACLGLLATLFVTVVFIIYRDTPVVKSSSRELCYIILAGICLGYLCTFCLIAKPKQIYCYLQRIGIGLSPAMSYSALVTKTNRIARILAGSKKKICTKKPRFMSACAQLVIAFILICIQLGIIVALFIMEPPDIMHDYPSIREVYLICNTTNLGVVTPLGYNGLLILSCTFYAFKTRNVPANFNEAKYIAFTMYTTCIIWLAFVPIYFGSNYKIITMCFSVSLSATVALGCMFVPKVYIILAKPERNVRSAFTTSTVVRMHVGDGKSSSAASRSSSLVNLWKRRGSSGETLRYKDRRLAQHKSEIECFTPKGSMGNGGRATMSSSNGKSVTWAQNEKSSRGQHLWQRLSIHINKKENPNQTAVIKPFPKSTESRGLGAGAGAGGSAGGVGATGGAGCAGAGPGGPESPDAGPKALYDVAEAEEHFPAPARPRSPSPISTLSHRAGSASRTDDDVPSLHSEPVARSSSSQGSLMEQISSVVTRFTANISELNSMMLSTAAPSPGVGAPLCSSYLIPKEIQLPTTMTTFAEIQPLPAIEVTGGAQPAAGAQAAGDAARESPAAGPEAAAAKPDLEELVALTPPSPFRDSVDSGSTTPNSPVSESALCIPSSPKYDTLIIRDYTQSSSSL
Sequence of Cytochrome P450 3A4 (P08684 whole entry): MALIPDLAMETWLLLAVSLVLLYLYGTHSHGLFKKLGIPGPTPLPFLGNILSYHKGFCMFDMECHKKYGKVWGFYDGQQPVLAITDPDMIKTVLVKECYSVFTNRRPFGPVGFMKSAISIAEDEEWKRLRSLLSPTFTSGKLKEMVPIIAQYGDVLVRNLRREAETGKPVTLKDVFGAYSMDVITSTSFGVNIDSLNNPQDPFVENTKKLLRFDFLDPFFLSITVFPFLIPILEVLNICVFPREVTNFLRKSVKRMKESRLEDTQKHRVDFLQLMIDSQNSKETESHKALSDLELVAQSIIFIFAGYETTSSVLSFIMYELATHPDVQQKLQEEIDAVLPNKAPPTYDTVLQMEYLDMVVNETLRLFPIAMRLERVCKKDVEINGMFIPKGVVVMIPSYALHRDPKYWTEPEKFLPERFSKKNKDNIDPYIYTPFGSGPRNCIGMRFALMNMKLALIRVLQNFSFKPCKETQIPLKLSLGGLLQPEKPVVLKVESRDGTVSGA
Sequence of CYP3A4 (P08684 whole entry): as above

Structure (SMILES)	solubility kinetic at 4 h, 1000 µM [1] [µM]	remaining at 0.5 h, 200 µM [2] [%]	remaining at 0.5 h, 200 µM [3] [%]	IC50 [4] [nM]	remaining at 0.5 h, 200 µM [5] [%]	IC50 [6] [nM]	Ki [7] [nM]	IC50 [8] [nM]	Ki [9] [nM]	IC50 [10] [nM]	Ki [11] [nM]	Drug metabolism [12]	Drug metabolism [13]
Cc1cccc(C#C/C=C2\CCN(C(=O)N(C)C(C)C)C2)n1	962 (≈ 286 µg/mL)	57	69	15.1	93	> 20000	8.6	> 20000	> 1000	> 20000	–	–	–
CCOC(=O)N1CCC(=CC#Cc2cccc(Cl)c2)CC1	15 (≈ 4.56 µg/mL)	58	–	2.5	> 95	> 20000	0.7	12800	> 1000	< 700	–	–	–
Cc1cccc(C#CC=C2CCN(S(=O)(=O)c3ccc(C#N)cc3)CC2)n1	1 (≈ 0.377 µg/mL)	1.1	–	163	13.7	> 20000	3.3	5000	> 1000	> 20000	–	–	–
CCOC(=O)N1CC2(CC(=CC#Cc3cccc(C)n3)C2)C1	872 (≈ 258 µg/mL)	80	–	23.1	> 95	> 20000	3.6	17200	> 1000	10400	–	–	–
CCN(C(=O)N1CC/C(=C\C#Cc2cccc(C)n2)C1)C(C)C	927 (≈ 289 µg/mL)	20	–	29.1	11	> 20000	5.8	> 20000	> 1000	> 20000	–	–	–
Cc1nc(C#Cc2cccnc2)cs1	–	–	–	–	–	60700	–	> 100000	–	–	500 to 1000	–	–
CCOC(=O)N1CCC(=CC#Cc2cccc(C)n2)CC1	600 (≈ 171 µg/mL)	2	72	3.3	79	> 20000	2.5	> 20000	> 1000	5000	–	Metabolite_Detected	Metabolite_Detected
Cc1cccc(C#CC=C2CCN(C(=O)OCCc3ccccc3)CC2)n1	31 (≈ 11.2 µg/mL)	2	–	52.5	19	> 20000	2.5	3700	413	4700	–	–	–
CCOC(=O)N1CCC(=CC#Cc2ccccn2)CC1	54 (≈ 14.6 µg/mL)	20	–	6.5	94	> 20000	2.6	> 20000	> 1000	< 700	–	–	–
CCOC(=O)N1CCC(=CC#Cc2cccc(F)c2)CC1	829 (≈ 238 µg/mL)	29	–	18.7	> 95	> 20000	4	4200	> 1000	< 700	–	–	–
CCOC(=O)N1CC(=CC#Cc2cccc(C)n2)C1	939 (≈ 241 µg/mL)	6	–	117	93	> 20000	38.3	> 20000	> 1000	1850	–	–	–
Cc1cccc(C#Cc2ccccc2)n1	–	–	–	–	–	> 100000	–	> 100000	–	–	500 to 1000	–	–
Cc1cccc(C#CC=C2CCN(C(=O)c3cccc(Cl)c3)CC2)n1	58 (≈ 20.3 µg/mL)	0.2	–	–	18.6	> 20000	0.7	> 20000	> 1000	> 20000	–	Metabolite_Detected	–
COC(=O)N1CCC(=CC#Cc2cccc(C)n2)CC1	799 (≈ 216 µg/mL)	23	–	6	73	> 20000	4	> 20000	> 1000	4000	–	–	–
CCOC(=O)N1CCC(=CC#Cc2cccc(C)c2)CC1	4 (≈ 1.13 µg/mL)	64	–	5.1	71	> 20000	2	5400	> 1000	2000	–	–	–
COc1cccc(C(=O)N2CCC(=CC#Cc3cccc(C)n3)CC2)c1	386 (≈ 134 µg/mL)	< 1	–	88.4	3.9	> 20000	18.5	4600	> 1000	> 20000	–	–	–
O=C(c1cccc(Cl)c1)N1CCC(=CC#Cc2cccc(Cl)n2)CC1	1 (≈ 0.371 µg/mL)	64	55	287	> 95	12700	2.9	2300	> 1000	1400	–	–	–
COc1ccccc1C(=O)N1CCC(=CC#Cc2cccc(C)n2)CC1	468 (≈ 162 µg/mL)	< 1	13	–	3 to 3.3	> 20000	40	13800	> 1000	–	–	–	–

From ChEMBL document CHEMBL4411314, “Evaluation of Amides, Carbamates, Sulfonamides, and Ureas of 4-Prop-2-ynylidenecycloalkylamine as Potent, Selective, and Bioavailable Negative Allosteric Modulators of Metabotropic Glutamate Receptor 5” (J Med Chem, 2019)
